In general, IC50 refers to the concentration at which inhibition is half-maximal. Low values mean higher potency, high ones lower potency.

Each structure is given as a SMILES string. A value given as a limit tells only on which side of the number the result lay.

The subject of one assay is A549. Put plainly: Cytotoxicity against human A549 cells by MTT assay. Type of assay: functional. As to conditions: read-out: LC50 (the source's name). A digest of the protocol:
(§1)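 LC50 is the concentration giving a 50% drop in cell viability relative to untreated controls without inhibitor. It is read from dose–response curves for each sample and reported as mean ± SD of three independent experiments (n = 3).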
For orientation: Tetrazolium assays rely on reduction of a dye to a coloured formazan, in cell work by metabolically active cells.

The test system of assay [1] is K562. In words: Cytotoxicity against human K562 cells by MTT assay. The format is functional. As to conditions: read-out: LC50 (the source's name). A digest of the protocol: as §1
The target of assay [2] is Sodium/potassium-transporting ATPase. In words: Inhibition of Na+/K+-ATPase (unknown origin). The format is protein-complex assay, Homo sapiens.
Assay [3] is described as follows: Inhibition of isocitrate lyase (unknown origin).
Assay [4] is described as follows: Inhibition of sortase A (unknown origin).
For assay [5], the system named is K562. In words: Ratio of doxorubicin LC50 to compound LC50 for human K562 cells. Type of assay: functional.

For the compound `COc1cccc2c1C(=O)c1c(O)c3c(c(O)c1C2=O)C[C@@](O)(C(=O)CO)C[C@@H]3O[C@H]1C[C@H](N)[C@H](O)[C@H](C)O1` [DOXORUBICIN], the results for the CC50 in the assay with A549 and with K562 [1] were 520 nM and 700 nM, respectively.
For the compound `CO[C@@H](NC(C)=O)[C@H](O)[C@]1(C)CC[C@H](C(C)C)[C@@H]1c1cc([C@]2(O)Cc3cc(O)c(=O)c(C)c4c3[C@@H](O2)[C@H](O)[C@]2(C)CC[C@H](C(C)C)[C@H]42)cc(O)c(=O)c1C`, the IC50 in assay [2], in assay [3] and in assay [4] was above 100000 nM each time. In addition, the CC50 with A549 was 100 nM; in the assay on K562 [1] it was 120 nM.
As for `Cc1c([C@H]2[C@@H](C(C)C)CC[C@@]2(C)C(=O)CNCCS(=O)(=O)O)cc([C@]2(O)Cc3cc(O)c(=O)c(C)c4c3[C@@H](O2)[C@H](O)[C@]2(C)CC[C@H](C(C)C)[C@H]42)cc(O)c1=O`, the IC50 in assay [2], in assay [3] and in assay [4] was above 100000 nM each time. The CC50 came to 110 nM in the assay on A549 and 320 nM in the assay on K562 [1].
Consider `CC(=O)O[C@@H](C=O)[C@]1(C)CC[C@H](C(C)C)[C@@H]1c1cc([C@]2(O)Cc3cc(O)c(=O)c(C)c4c3[C@@H](O2)[C@H](O)[C@]2(C)CC[C@H](C(C)C)[C@H]42)cc(O)c(=O)c1C` [GUKULENIN A], for which the IC50 in assay [2], in assay [3] and in assay [4] was above 100000 nM in each case. The CC50 came out at 320 nM in the assay on A549 and 260 nM with K562 [1].
Consider `CC(=O)N[C@H](O)[C@H](O)[C@]1(C)CC[C@H](C(C)C)[C@@H]1c1cc([C@]2(O)Cc3cc(O)c(=O)c(C)c4c3[C@@H](O2)[C@H](O)[C@]2(C)CC[C@H](C(C)C)[C@H]42)cc(O)c(=O)c1C`, for which the IC50 in assay [2], in assay [3] and in assay [4] was above 100000 nM throughout. In addition, the CC50 in the assay on A549 was 550 nM; in the assay with K562 [1], 440 nM.
Regarding `CC(=O)O[C@@H](C=O)[C@]1(C)CC[C@H](C(C)C)[C@@H]1c1cc(/C(O)=C/c2cc(O)c(=O)c(C)c3c2[C@@H](O)[C@H](O)[C@]2(C)CC[C@H](C(C)C)[C@H]32)cc(O)c(=O)c1C`, the IC50 in assay [2], in assay [3] and in assay [4] was above 100000 nM each time. Further, the RatioLC50 in the assay with K562 [5] was 17. The CC50 stood at 380 nM in the assay on A549 and 40 nM in the assay on K562 [1].

The values are drawn from ChEMBL document CHEMBL2417500, “Cytotoxic diterpenoid pseudodimers from the Korean sponge Phorbas gukhulensis” (J Nat Prod, 2013).
